Results from ChEMBL document CHEMBL5244268, “Preventing Candida albicans biofilm formation using aromatic-rich piperazines” (Bioorg Med Chem, 2020).
In brackets after ≈: the same amount, converted by molar mass. Activity calls are given as the source filed them. The calls are words filed in the database; no cut-off is given here.

Key:
[1] = tested on: Candida albicans; assay: Antibiofilm activity against Candida albicans ATCC 28366 at up to 96 ug/ml incubated for 24 to 48 hrs by crystal violet staining based absorbance spectrometry analysis; format: functional, organism-based; settings: dose <= 96.0 µg/ml, time 24-48 hrs
In short: (§1)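 Overnight cultures (37 °C, aerobic, Sabouraud pH 7.0) adjusted to OD660 0.2, mixed 1:1 with two-fold serial dilutions in medium and incubated at 37 °C. Biofilm stained with crystal violet, dye released in 75% ethanol, A550 read. Growth relative to compound-free wells (100%) after blank subtraction. At least two independent experiments in triplicate, t test.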

[2] = tested on: Candida albicans; assay: Antifungal activity against Candida albicans ATCC 28366 assessed as reduction in fungal growth incubated for 24 hrs by plate count determination; format: functional, organism-based
[3] = tested on: Candida albicans; assay: Antibiofilm activity against Candida albicans ATCC 28366 incubated for 24 to 48 hrs by crystal violet staining based absorbance spectrometry analysis; format: functional, organism-based; settings: time 24-48 hrs; in short: as §1
[4] = tested on: Candida albicans; assay: Antibiofilm activity against Candida albicans ATCC 28366 assessed as disruption of preformed biofilm incubated for 12 hrs by crystal violet staining based absorbance spectrometry analysis; format: functional, organism-based
In short: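 Mature biofilms grown 36 to 48 h in Sabouraud pH 7.0 without compound; medium and free cells removed, rinsed with 50 mM PBS pH 7.0, then two-fold serial dilutions in PBS added for 12 h at 37 °C. Residual biofilm stained with crystal violet, dye released in 75% ethanol, A550 read. PBS-treated biofilms as controls.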

[5] = tested on: Candida albicans; assay: Antibiofilm activity against Candida albicans LAM-1 assessed as reduction in fungal growth at 1 to 4 ug/ml incubated for 4 hrs in spider medium by plate count determination; format: functional, organism-based; settings: dose 1-4 µg/ml
In short: (§2)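 After the 4 h, 37 °C morphogenesis incubation in Spider medium (YPD overnight inoculum, 50 µL into 5 mL), OD660 measured to follow fungal growth; C. albicans viability confirmed by plate count.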

[6] = tested on: Candida albicans; assay: Antibiofilm activity against Candida albicans ATCC 28366 assessed as inhibition of morphogenesis at 1 to 4 ug/ml incubated for 4 hrs in spider medium by microscopic analysis; format: functional, organism-based; settings: dose 1-4 µg/ml
In short: (§3)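 Yeast-form cells grown overnight in YPD at 30 °C. 50 µL inoculated into 5 mL hypha-inducing medium (e.g., Spider: 1% nutrient broth, 1% mannitol, 0.2% K2HPO4, pH 7.2) containing two-fold dilutions, then 4 h at 37 °C. At least 100 cells per replicate counted as hypha (pseudohyphae and intermediates included) or yeast. Compound-free control for maximal conversion. At least two independent experiments in triplicate.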

[7] = tested on: Candida albicans; assay: Antibiofilm activity against Candida albicans ATCC 28366 assessed as reduction in fungal growth at 1 to 4 ug/ml incubated for 4 hrs in spider medium by plate count determination; format: functional, organism-based; settings: dose 1-4 µg/ml; in short: as §2
[8] = tested on: Candida albicans; assay: Antifungal activity against Candida albicans ATCC 28366 assessed as reduction in fungal growth at up to 64 ug/ml incubated for 24 hrs by plate count determination; format: functional, organism-based; settings: dose <= 64.0 µg/ml
[9] = tested on: Candida albicans; assay: Antibiofilm activity against Candida albicans ATCC 28366 assessed as inhibition of biofilm formation at 0.5 to 32 ug/ml incubated for 24 to 48 hrs by crystal violet staining based absorbance spectrometry analysis; format: functional, organism-based; settings: dose 0.5-32 µg/ml, time 24-48 hrs; in short: as §1
[10] = tested on: Candida albicans; assay: Antibiofilm activity against Candida albicans ATCC 28366 assessed as inhibition of biofilm formation at 2 ug/ml incubated for 24 to 48 hrs by crystal violet staining based absorbance spectrometry analysis; format: functional, organism-based; settings: dose 2.0 µg/ml, time 24-48 hrs; in short: as §1
[11] = tested on: Candida albicans; assay: Fungicidal activity against Candida albicans ATCC 28366 assessed as prevention of colony formation incubated for 24 hrs; format: functional
[12] = tested on: Candida albicans; assay: Antifungal activity against Candida albicans ATCC 28366 assessed as inhibition of fungal growth incubated for 24 hrs by plate count determination; format: functional
In short: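 Biofilm-assay setup (Sabouraud pH 7.0, inoculum OD660 0.2, serial two-fold dilutions, 37 °C). […] Highest value kept when replicates differ. At least two independent experiments in triplicate.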

[13] = tested on: Candida albicans; assay: Antibiofilm activity against Candida albicans ATCC 28366 assessed as inhibition of N-acetylglucosamine induced morphological switching at 8 ug/ml incubated for 4 hrs by microscopic analysis; format: functional, organism-based; settings: dose 8.0 µg/ml; in short: as §3
[14] = tested on: Candida albicans; assay: Antibiofilm activity against Candida albicans ATCC 28366 assessed as reduction in fungal growth at 8 ug/ml incubated for 4 hrs in spider medium by plate count determination; format: functional, organism-based; settings: dose 8.0 µg/ml; in short: as §2
[15] = tested on: Candida albicans; assay: Antibiofilm activity against Candida albicans LAM-1 assessed as inhibition of morphogenesis at 8 ug/ml incubated for 4 hrs in spider medium by microscopic analysis; format: functional, organism-based; settings: dose 8.0 µg/ml; in short: as §3
[16] = tested on: Candida albicans; assay: Antibiofilm activity against Candida albicans ATCC 28366 assessed as inhibition of morphogenesis at 8 ug/ml incubated for 4 hrs in spider medium by microscopic analysis; format: functional, organism-based; settings: dose 8.0 µg/ml; in short: as §3
[17] = tested on: Candida albicans; assay: Antibiofilm activity against Candida albicans ATCC 28366 assessed as inhibition of nitrogen deprivation induced morphological switching at 8 ug/ml incubated for 4 hrs in SLAD media by microscopic analysis; format: functional, organism-based; settings: dose 8.0 µg/ml; in short: as §3
[18] = tested on: Candida albicans; assay: Antibiofilm activity against Candida albicans LAM-1 assessed as reduction in fungal growth at 8 ug/ml incubated for 4 hrs in spider medium by plate count determination; format: functional, organism-based; settings: dose 8.0 µg/ml; in short: as §2
[19] = tested on: Candida albicans; assay: Antibiofilm activity against Candida albicans ATCC 28366 assessed as inhibition of morphological switching at 8 ug/ml incubated for 4 hrs in YPD medium with fetal bovine serum by microscopic analysis; format: functional, organism-based; settings: dose 8.0 µg/ml; in short: as §3
[20] = tested on: Candida albicans; assay: Antibiofilm activity against Candida albicans ATCC 28366 assessed as inhibition of filamentation at 8 ug/ml incubated for 4 hrs in Lee's medium by microscopic analysis; format: functional, organism-based; settings: dose 8.0 µg/ml; in short: as §3

Question: How did the Activity [1] turn out when `CN1C[C@H](Cc2ccccc2)N(C)C[C@@H]1Cc1ccccc1` was run?
Answer: inactive

Question: Which Activity [2] does the source give for `Oc1ccc(C[C@@H]2CN[C@H](Cc3ccccc3)CN2)cc1` here?
Answer: inactive

Question: And the Activity [3]?
Answer: inactive

Question: What about the Activity [4] of the same compound?
Answer: inactive

Question: Which Activity [5] does the source give for `c1ccc(COc2ccc(C[C@@H]3CN[C@H](Cc4ccccc4)CN3)cc2)cc1` here?
Answer: inactive

Question: What about the inhibition [6] of the same compound?
Answer: Active

Question: What about the Activity [7] of the same compound?
Answer: inactive

Question: What about the Activity [8] of the same compound?
Answer: inactive

Question: And the Activity [4]?
Answer: inactive

Question: And the inhibition [9]?
Answer: Active

Question: With `CN1C[C@@H](Cc2ccccc2)N(C)C[C@H]1Cc1ccccc1` as the compound, how does the Activity [1] read?
Answer: inactive

Question: What does the source list for `Oc1ccc(C[C@H]2CN[C@@H](Cc3ccc(O)cc3)CN2)cc1`?
Answer: Activity [2]: inactive; Activity [3]: inactive; Activity [4]: inactive

Question: Which results are given for `c1ccc(COc2ccc(C[C@H]3CN[C@@H](Cc4ccc(OCc5ccccc5)cc4)CN3)cc2)cc1`?
Answer: inhibition [10]: Active; MFC [11]: 24 µg/mL (≈ 50.1 µM); Activity [4]: inactive; MIC [12]: 24 µg/mL (≈ 50.1 µM)

Question: How did the Activity [1] turn out when `c1ccc(C[C@@H]2CN[C@H](Cc3ccccc3)CN2)cc1` was run?
Answer: inactive

Question: And the Activity [4]?
Answer: inactive

Question: For `c1ccc(COc2ccc(C[C@H]3CN[C@H](Cc4ccccc4)CN3)cc2)cc1`, which Activity [8] is on record?
Answer: inactive

Question: And the Activity [4]?
Answer: inactive

Question: And the inhibition [9]?
Answer: Active

Question: Which results are given for `CN1C[C@H](Cc2ccc(O)cc2)N(C)C[C@@H]1Cc1ccc(O)cc1`?
Answer: Activity [2]: inactive; Activity [3]: inactive

Question: Which results are given for `CN1C[C@H](Cc2ccc(OCc3ccccc3)cc2)N(C)C[C@@H]1Cc1ccccc1`?
Answer: Activity [2]: inactive; inhibition [13]: inactive; Activity [3]: inactive; Activity [14]: inactive; inhibition [15]: inactive; inhibition [16]: inactive; inhibition [17]: inactive; Activity [18]: inactive; inhibition [19]: inactive; inhibition [20]: inactive
